Rows were chosen to be rich in hits. Some 3.1% of all compounds tested hit in one or more screens of this group.
hERG protect = hERG (human) protection from proarrhythmic block; 310,000 compounds, 0.51% hits; activation (rescue from dofetilide block), less the hit threshold, % at 10 µM; CHO-hERG, FluxOR thallium flux, dofetilide IC70 present; AID 1511; Q12809;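 active = activation above the mean of controls blocked by dofetilide plus 5 SD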;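 also: thallium influx through hERG after potassium depolarization seen as dye fluorescence rise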
Target sequence (Q12809 whole entry, looked up): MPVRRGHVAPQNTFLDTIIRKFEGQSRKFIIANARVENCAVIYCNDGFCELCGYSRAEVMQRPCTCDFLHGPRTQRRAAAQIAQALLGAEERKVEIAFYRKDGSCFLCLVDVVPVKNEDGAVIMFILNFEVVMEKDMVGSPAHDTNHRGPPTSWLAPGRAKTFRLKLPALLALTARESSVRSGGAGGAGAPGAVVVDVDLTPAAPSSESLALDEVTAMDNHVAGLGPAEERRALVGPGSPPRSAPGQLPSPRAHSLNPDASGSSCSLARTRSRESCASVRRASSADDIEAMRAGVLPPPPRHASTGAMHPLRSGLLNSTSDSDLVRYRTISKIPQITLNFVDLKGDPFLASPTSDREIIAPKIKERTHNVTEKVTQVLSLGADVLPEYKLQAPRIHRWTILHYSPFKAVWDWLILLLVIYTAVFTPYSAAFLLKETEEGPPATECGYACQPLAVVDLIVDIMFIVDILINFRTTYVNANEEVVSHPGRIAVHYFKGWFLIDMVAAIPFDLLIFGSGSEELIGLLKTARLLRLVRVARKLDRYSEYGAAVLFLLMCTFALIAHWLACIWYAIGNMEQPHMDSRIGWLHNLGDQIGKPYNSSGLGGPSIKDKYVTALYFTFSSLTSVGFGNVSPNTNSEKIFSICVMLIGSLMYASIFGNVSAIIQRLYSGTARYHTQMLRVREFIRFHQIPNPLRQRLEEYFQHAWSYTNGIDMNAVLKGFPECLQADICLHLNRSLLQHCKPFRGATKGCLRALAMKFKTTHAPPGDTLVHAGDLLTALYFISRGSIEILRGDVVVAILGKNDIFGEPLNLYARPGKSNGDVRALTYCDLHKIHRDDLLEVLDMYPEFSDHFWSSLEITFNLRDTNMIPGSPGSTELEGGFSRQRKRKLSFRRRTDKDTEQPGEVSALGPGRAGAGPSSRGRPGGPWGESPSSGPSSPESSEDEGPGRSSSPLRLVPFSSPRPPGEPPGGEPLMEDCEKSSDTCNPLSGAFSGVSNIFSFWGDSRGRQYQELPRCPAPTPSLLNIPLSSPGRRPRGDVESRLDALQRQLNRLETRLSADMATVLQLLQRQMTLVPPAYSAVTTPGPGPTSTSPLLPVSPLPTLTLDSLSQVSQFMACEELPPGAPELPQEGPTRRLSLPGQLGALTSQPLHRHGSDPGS
KCNQ1 pot = human KCNQ1 channel potentiation or activation; P51787; CHO-K1 KCNQ1, thallium flux FluxOR fluorescence; hits give high values; B-score at 10 µM; 310,000 compounds, 0.35% hits; AID 2648;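 active = fluorescence ratio B-score, a plate-corrected score, at least three library SD, with initial intensity B-score within 5 SD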
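Assay system: CHO-K1 cells stably expressing KCNQ1; Medium: assay buffer with matched DMSO; Also added: K+/Tl+ depolarizing stimulus; Dosing: single dose; Timing: dye 90 min, compound 20 min, room temperature; Measured by: kinetic FluxOR thallium fluorescence, 10-s 1-Hz baseline, 110-s post-stimulus read; Read-out: peak-minus-minimum fluorescence over initial fluorescence, negative-control normalized, B-scored.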
KCNK3 inh = human KCNK3 channel inhibition, primary screen. O14649. CHO-KCNK3 thallium flux, FluxOR fluorescence; hits give low values. B-score at 10 µM. 340,000 compounds, 0.84% hits. AID 602410;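 active = B-score under library mean minus 4 SD, starting fluorescence ratio at most library mean plus 5 SD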;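 also: more negative B-score means stronger inhibition of thallium flux through KCNK3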
KCNK9 inh = human KCNK9 channel inhibition; Q9NPC2; HEK293 KCNK9, FluxOR thallium flux fluorescence; hits give low values; B-score at 10 µM; 310,000 compounds, 1.2% hits; AID 488922;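 active = ratio B-score over 3 SD below the library mean, with starting fluorescence within 5 SD of its mean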;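 also: negative B-score means less thallium flux so channel inhibition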
KCNQ1 inh = blocks the human KCNQ1 potassium channel. CHO-K1 KCNQ1, FluxOR thallium flux fluorescence; hits give high values. B-score at 10 µM. 310,000 compounds, 1.3% hits;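 active = compounds whose thallium flux B-score, printed positive for inhibition, exceeds three library SD while starting fluorescence stays within three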;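 also: channel opened by potassium depolarization with thallium stimulus after 20 min compound exposure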
KCNK3 confirm = confirmation of human KCNK3 two-pore domain potassium channel inhibitors | shares compounds with KCNK3 inh | CHO-KCNK3 thallium flux, FluxOR fluorescence; 0% buffer, 100% carvedilol maximal block | ratio percent of control, % at 10 µM | 2,400 compounds, 99% hits | AID 651638;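 active = ratio percent of control, averaged over triplicates, above buffer control mean plus 5 SD, cut at about 64% in these data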;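 also: ratio is the fluorescence rise from min to max over baseline after thallium stimulus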
KCNK3 noninduced = KCNK3 inhibitor counter-screen hit in non-induced cells. shares compounds with KCNK3 inh. non-induced KCNK3 parental cells, FluxOR thallium flux; hits give low values. thallium flux ratio (lower = more inhibition) at 10 µM. 2,400 compounds, 40% hits. AID 651747;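 active = thallium flux ratio, averaged over three wells, more than 5 SD below the buffer control mean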;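 also: host cells are CHO cells without KCNK3 induction; ratio is peak minus trough fluorescence over baseline then normalized to buffer controls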
* marks the source's active call; other numbers are inactive results; i = inactive; nt = not tested or not shown.

SMILES	hERG protect	KCNQ1 pot	KCNK3 inh	KCNK9 inh	KCNQ1 inh	KCNK3 confirm	KCNK3 noninduced
CCCN(CC(=O)Nc1ccccc1OC)C(=O)c1ccc(S(=O)(=O)Nc2ccccc2)cc1	-9.1	i	i	i	i	nt	nt
COc1ccc(OCc2cc(C(=O)O)c(C)o2)cc1	-6.2	i	nt	i	i	nt	nt
CCOC(=O)C1=C(C)NC2=C(C(=O)c3ccccc32)C1c1cccc2ccccc12 (centres undefined)	-4.1	i	-10.6*	i	i	113.0*	0.153*
Cc1cccc(NC(=O)CSc2nnc(CNC(=O)c3cccs3)o2)c1C	-10.6	i	i	i	i	nt	nt
Cc1ccc(Nc2ccc(S(=O)(=O)N3CCOCC3)cc2[N+](=O)[O-])cc1C	-2.0	i	i	i	i	nt	nt
Brc1ccc(-c2cn3nc4c(nc3n2)CCCC4)cc1	-8.5	i	i	i	i	nt	nt
CCC(C(=O)NC1CCCC1)N(Cc1ccco1)C(=O)CNS(=O)(=O)c1ccccc1 (centres undefined)	-7.0	i	i	i	i	nt	nt
C=CCn1c(NC(C)c2cc(Cl)ccc2O)nc2ccccc21 (centres undefined)	-5.7	i	-11.9*	-6.63*	i	122.0*	0.143*
CC(=Nc1ccc(Br)cc1)c1sc2ccccc2c1O	-8.0	i	-10.9*	i	i	131.0*	i
COC(=O)C1=C(C)NC(=O)NC1c1ccc(-c2ccc(Cl)cc2)o1 (centres undefined)	-12.1	i	i	i	i	nt	nt
CCCCC(=O)Nc1cccc(-c2nnc(-c3ccccc3)o2)c1	-24.8	i	i	-6.65*	i	123.3*	i
c1ccc(-c2nc(-c3ccco3)n3ccccc23)cc1	-11.8	i	-9.75*	i	i	116.0*	0.148*
O=S(=O)(NC(=NCCc1ccc(Cl)cc1)c1ccccc1Cl)c1cccs1	-16.6	i	-8.93*	i	i	114.3*	0.157*
CCOC(=O)c1ccc(N2C(=O)c3n[nH]c(C)c3C2c2ccco2)cc1 (centres undefined)	-9.5	i	i	i	i	nt	nt
Cc1ccc(C)c(Sc2ccc(S(=O)(=O)Nc3ccc(C(=O)O)cc3)cc2)c1	nt	nt	i	nt	nt	nt	nt
COc1ccc(C)cc1NC(=O)c1nn(C)c(C(=O)Nc2cc(C)ccc2OC)c1[N+](=O)[O-]	-6.8	i	-9.01*	i	i	81.3*	i
COc1ccccc1C(=O)Nc1c(C(=O)N(CCN(C)C)Cc2ccco2)oc2ccccc12	-31.5	i	-11.1*	i	i	125.3*	0.135*
CCOC(=O)c1c(NC(=O)CN2CCN(C(=O)c3ccco3)CC2)sc(C)c1C	-1.9	i	i	i	i	nt	nt
Cc1cc(O)c2c(c1)CC1C3CCC4CC(=O)CCC4(C)C3CC(=O)C21C (centres undefined)	nt	nt	i	nt	nt	nt	nt
C=CCSc1nc(N(CC)CC)c2sccc2n1	-5.7	i	-10.1*	i	i	121.0*	i
COc1ccc(OC)c(/C=C2/Sc3ccccc3C2=O)c1	-7.3	i	-10.5*	-7.17*	i	109.7*	0.117*
CCOC(=O)CSc1nc2ccccc2c(=O)n1Cc1ccco1	-8.1	i	i	i	i	nt	nt
CCN(C(=O)COC(=O)/C(C#N)=C/c1ccc(OC)cc1)C1CCS(=O)(=O)C1 (centres undefined)	-17.8	i	i	i	i	nt	nt
CN(C)S(=O)(=O)c1ccc(N2CCCC2)c(C(=O)NCC2CCCCC2)c1	-6.8	i	i	i	i	nt	nt
OC1CCCN(c2c3c(nc4cc(-c5cccc(Cl)c5)nn24)CCC3)C1 (centres undefined)	-4.8	i	-10.5*	i	i	92.7*	i
SMILES	hERG protect	KCNQ1 pot	KCNK3 inh	KCNK9 inh	KCNQ1 inh	KCNK3 confirm	KCNK3 noninduced
COC(=O)c1ccc([C@@H]2C[C@H]3CN(Cc4cccnc4)C(=O)[C@]34CCCN24)cc1	-11.4	i	i	i	i	nt	nt
O=C(NNC(=O)c1cc(-c2ccccc2)nc2ccccc12)Nc1cccc(Cl)c1	-22.1	i	-9.9*	i	13*	114.7*	i
CCOC(=O)/C(C#N)=C1\CCCN1CC(N)=S	-3.4	i	i	i	i	nt	nt
O=C(N/N=C/c1ccc(N2CCOCC2)cc1)c1ccncc1	nt	nt	i	nt	nt	nt	nt
CN(C)C1=NCCN1CCc1ccc(F)cc1	nt	nt	i	nt	nt	nt	nt
CC1=[N+](C)c2c(ccc3cccnc23)C1(C)C	nt	nt	-12*	nt	nt	119.0*	i
O=C(CN1CCN(c2ccccc2)CC1)NC(=O)NCc1ccco1	-11.3	i	i	i	i	nt	nt
N=c1n(Cc2ccc(Cl)cc2)c2ccccc2n1CC(O)COc1ccccc1 (centres undefined)	-23.6	i	-11.9*	i	i	123.0*	i
O=C(CCC(=O)c1ccc(F)cc1)OCc1nnc(-c2ccc([N+](=O)[O-])cc2)o1	nt	nt	i	nt	nt	nt	nt
O=C1C(Cl)=C(N2CCCCCC2)C(=O)N1c1ccccc1	-8.8	i	i	i	i	nt	nt
Cc1cc(C)cc(NC(=S)N(CCN2CCCCC2)Cc2ccco2)c1	-3.1	i	-8.87*	i	i	89.7*	i
Cc1ccc(C)c(OCCNc2ncccc2[N+](=O)[O-])c1	-1.8	i	-11.8*	i	i	102.0*	i
COCCNC(=O)c1ccccc1NC(=O)Cc1ccccc1[N+](=O)[O-]	-11.9	i	-9.87*	i	i	0.0	i
O=C(c1cc2ccccc2[nH]1)N(Cc1cccnc1)CC1CCCN(C2CCCCC2)C1 (centres undefined)	-6.9	i	i	i	i	nt	nt
O=C(c1cccc(S(=O)(=O)N2CCc3ccccc3C2)c1)N1CCN(c2ccccc2)CC1	-6.4	i	i	i	i	nt	nt
CSc1nn2c(C(F)(F)F)cc(C(F)(F)F)nc2c1C(N)=O	-3.3	i	i	i	i	nt	nt
CCCCCCCCn1ccc(=N)cc1	-14.5	i	i	i	i	nt	nt
O=c1[nH]cc(C(F)(F)F)cc1NS(=O)(=O)c1ccccc1[N+](=O)[O-]	-6.7	i	i	i	i	nt	nt
